Source: PubChem (Sanford-Burnham Center for Chemical Genomics)
This is a sample that favours compounds with a hit; in the whole collection about 0.77% have one here.
bIAP act = increases bovine intestinal alkaline phosphatase activity. purified bovine IAP, CDP-star luminescence, 30 min; stronger effect = higher value; fold of DMSO-control signal, blank-subtracted. activation factor at 20 µM. hit rate 0.17% among 200,000;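 active means activation factor of 2 or more at 20 µM, a signal rise over negative controls twice the positive control's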
mIAP act = increases mouse intestinal alkaline phosphatase activity | hit rate 0.24% among 330,000 | activation factor at 10 µM | muIAP, CDP-Star luminescence, 30 min; stronger effect = higher value; 1 = vehicle-only enzyme signal, 0 = enzyme-free wells | AID 2805;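 active means activation factor of at least 2 at 20 µM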
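System: Mouse IAP enzyme | Also added: CDP-Star substrate | Dosing: Compounds dispensed in DMSO | Schedule: 30 min enzyme-substrate-compound incubation at room temperature | Technique: Chemiluminescence readout | Control set: DMSO-only wells and no-enzyme negative control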
mIAP block = blocks mouse intestinal alkaline phosphatase. purified mouse IAP, CDP-Star luminescence, 30 min. inhibition, % at 10 µM. hit rate 0.2% among 330,000. AID 2806;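 active means inhibition of at least 40% at 10 µM in the primary screen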;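 further: plate controls were DMSO with enzyme for no effect and no enzyme wells for full effect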
hIAP act = human IAP activation. P09923. activation factor at 10 µM. purified human IAP, CDP-Star luminescence, 30 min; stronger effect = higher value; 1 = vehicle-only enzyme, 0 = enzyme-free background. hit rate 0.16% among 330,000;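 active means activation factor of the enzyme at least 2-fold when tested at 20 µM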
Target sequence (P09923 whole entry, looked up): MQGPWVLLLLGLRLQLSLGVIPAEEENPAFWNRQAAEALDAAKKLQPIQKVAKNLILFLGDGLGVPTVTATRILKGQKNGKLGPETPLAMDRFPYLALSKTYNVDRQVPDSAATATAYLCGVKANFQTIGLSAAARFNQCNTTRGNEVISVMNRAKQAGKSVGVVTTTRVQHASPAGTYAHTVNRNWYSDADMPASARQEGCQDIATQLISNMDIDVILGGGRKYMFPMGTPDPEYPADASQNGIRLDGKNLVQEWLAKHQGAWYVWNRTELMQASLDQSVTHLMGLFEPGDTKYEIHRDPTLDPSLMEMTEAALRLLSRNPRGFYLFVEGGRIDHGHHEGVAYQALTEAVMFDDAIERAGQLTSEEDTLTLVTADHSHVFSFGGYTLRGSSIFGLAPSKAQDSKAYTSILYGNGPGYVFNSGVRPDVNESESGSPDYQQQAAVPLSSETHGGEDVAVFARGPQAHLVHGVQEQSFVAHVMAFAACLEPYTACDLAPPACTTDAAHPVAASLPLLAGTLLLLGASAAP
bIAP inh = blocks bovine intestinal alkaline phosphatase activity; AID 1019; inhibition, % at 20 µM; 190,000 tested, under 10 active; purified bovine IAP, CDP-star luminescence, 30 min;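 active means over 50% inhibition of intestinal alkaline phosphatase at 20 µM in the single-dose screen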
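Incubation: 30 min reaction at room temperature / Material: purified bovine intestinal alkaline phosphatase (IAP) enzyme / Input: enzyme at 1/65,000,000 dilution / Dosing: 20 µM single dose / Signal: CDP-star luminescence signal / Reagent: CDP-star chemiluminescent phosphatase substrate, 30 µM final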
hIAP block = human IAP inhibition | P09923 | purified IAP, CDP-Star luminescence, 30 min | inhibition, % at 10 µM | hit rate 0.12% among 330,000;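 active means inhibition reaching a set limit with compound at 10 µM in the primary screen, cut at about 35% in these data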;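 further: plate controls were DMSO wells with enzyme for no effect and no-enzyme buffer wells for full effect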
Starred values were filed as active, the others as inactive; i = inactive; . = no result shown.

SMILES	bIAP act	mIAP act	mIAP block	hIAP act	bIAP inh	hIAP block
CCCCNC(=O)CSc1nc2cc3c(cc2c(=O)n1CCC(=O)NCCc1ccc(OC)c(OC)c1)OCO3	2*	1.5	-54	1.3	-101	-34
Cc1ccc(NC(=O)CSc2nc3ccccc3c(=O)n2CCCN2CCCCC2)cc1C	2.4*	1.2	-16	1.1	-141	-13
Cc1cc(C)cc(NC(=O)CCc2ccc(C)o2)c1	.	0.65	35	1	.	0
Cc1ccc(S(=O)(=O)N2[C@@H](c3cccc(Cl)c3)C(C(=O)O)=CC[C@H]2c2cccc(Cl)c2)cc1	.	0.58	42*	0.91	.	9
Cc1ccc(S(=O)(=O)N(CC(=O)Nc2cccc(N(C)S(C)(=O)=O)c2)c2ccc(Cl)c(Cl)c2)cc1	1.4	2.6*	-158	1.1	-36	-14
Cc1cc(C(=O)N2CCN(c3ccccc3Cl)CC2)c(C)o1	.	1	0	1	.	-2
Cc1ccc2c(c1)N(C(=O)CCC(=O)NCCCN1CC(C)CC(C)C1)CCO2 (configuration not stated)	.	0.89	11	0.98	.	2
NC1=NC2(CCN(Cc3ccccc3)CC2)n2c(nc3ccccc32)N1	3.5*	0.91	10	1.1	-255	-5
O=C(Nc1ccccc1)Nc1ccc(S(=O)(=O)N2CCCCC2)cc1	0.8	2.4*	-140	0.94	17	6
CCC(=O)Nc1cccc(-c2nnc(-c3cccc(NC(=O)CC)c3)o2)c1	1	0.56	44*	0.95	5	5
NC1=NC2(CCCCC2)N=C(Nc2ccc(Br)cc2)N1	0.9	4.3*	-327	0.95	8	5
CCOc1ccccc1NC(=S)N1C2CCC1CC(NC(=O)NC13CC4CC(CC(C4)C1)C3)C2 (configuration not stated)	1.6	2.1*	-112	0.97	-55	3
CCOC(=O)c1ccc(NC(=O)NCc2ccc(OC)cc2)cc1	1.1	2.2*	-119	0.98	-6	2
O=C(CCNC(=O)c1ccco1)NCc1ccc(F)cc1	.	1	-5	0.91	.	9
COc1ccc([N+](=O)[O-])cc1/C=N/Nc1nn[nH]n1	1.1	0.89	11	0.78	-9	22
CCC(C)(C(=O)NC1CCCC1)N(C(=O)c1ccccn1)c1ccc(C)cc1 (configuration not stated)	1	0.99	1	0.89	-2	11
CCOC(=O)c1c(C)nn(Cc2cccc(Cl)c2)c1N	0.8	0.98	2	0.95	18	5
C#CCOCCOCCOCCNc1nc(N2CCN(C(=O)CCCCCCCCCCNC(=O)[C@H](CCC(=O)O)n3cc(CCCCCN)nn3)CC2)nc(N2CCN(C(=O)CCCCCCCCCCNC(=O)[C@@H]([C@H](C)O)n3cc(C)nn3)CC2)n1	.	1	-3	1	.	-3
CCN1/C(=C\C=C2\C(=O)N(C)C(=S)N2C)Sc2ccccc21	0.6	0.85	15	0.63	35	37*
Cc1ccc(C)c(OCCC(=O)Nc2cccc(S(=O)(=O)N3CCCCC3)c2)c1	.	2*	-105	1	.	-2
CC(=O)CSc1nc2ccccc2s1	1	1	0	1	3	0
CCOc1ccc(NS(=O)(=O)c2c(C(=O)N3CCCCCC3)c(C)n(C)c2C)cc1	.	0.88	12	1	.	-2
N#Cc1c(N)sc(=S)c2c1CCCCC2	0.9	0.52	48*	1	12	-4
COc1ccc(C2Nc3ccccc3C(=O)N2O)cc1OC (configuration not stated)	1	0.96	4	1	-3	0
COCCN(C(=O)Cc1cccs1)C(C(=O)NCc1ccc(OC)cc1)c1ccc(C(C)C)cc1 (configuration not stated)	2.1*	1.2	-24	1.1	-115	-13
SMILES	bIAP act	mIAP act	mIAP block	hIAP act	bIAP inh	hIAP block
O=C(c1cnc2n(c1=O)CCS2)N1CCN(c2ccc([N+](=O)[O-])cc2)CC1	0.6	1.1	-9	0.97	38	3
CCOC(=O)CN1NC2(CCCCC2)NC1=S	0.8	0.49	51*	1.1	23	-12
Cn1cc(S(=O)(=O)Nc2cccc(F)c2)c(=O)n(C)c1=O	0.9	1.2	-17	0.97	6	3
c1ccc(CC2=NCCN2)cc1	0.9	1.1	-14	1	6	-4
C[C@H](CO)N1C[C@H](C)[C@@H](CN(C)S(C)(=O)=O)Oc2ccc(NC(=O)CCC(F)(F)F)cc2C1=O	.	1	-2	0.87	.	13
CN(Cc1ccccc1)C(=O)c1[nH]cnc1C(=O)Nc1ccc(Cl)cc1	.	0.97	3	1.5	.	-46
COc1ccc(CCNC(=O)CN2C(=O)NC(Cc3c[nH]c4ccccc34)C2=O)cc1 (configuration not stated)	.	1	-1	1.2	.	-22
COC(=O)N/N=C/c1c(C)nn(-c2cccc(Cl)c2)c1Cl	3*	0.96	4	0.9	-201	10
COc1ccccc1NS(=O)(=O)c1cc(NC(C)=O)ccc1N1CCCCC1	1.1	1	0	1.2	-11	-24
CCCn1c(SCC(=O)NC2CCCCC2)nnc1-c1ccco1	.	1	0	1.1	.	-7
COc1ccc(CNC(=O)CSCc2cnn(-c3ccccc3)c2-n2cccc2)cc1	2.5*	1	-5	1.1	-146	-15
O=C(Nc1cc(Cl)cc(Cl)c1)N1CCCC1	.	2.1*	-112	0.97	.	3
CC(c1ccccc1)N1CCn2c(nc3cc(NC(=O)NC4CCCCC4)ccc32)C1 (configuration not stated)	2.5*	.	.	.	-150	.
CC(C)=CCN1CCN(Cc2cnc(-c3ccccc3)s2)CC1CCO (configuration not stated)	1.1	1	-2	1.1	-12	-9
CCOC(=O)c1sc2nccc(OC)c2c1N=CNOC	1	0.98	2	1.2	-3	-21
CN(C)c1nc(NCc2ccccc2)nc(SCC(=O)Nc2ccccc2)n1	0.9	2*	-104	0.97	13	3
O=C(Nc1cccc(Cl)c1)c1cc(N=Nc2ccc([N+](=O)[O-])cc2Cl)ccc1O	.	0.74	26	0.61	.	38*
CC(=O)OCCCN1c2ccccc2Nc2nnc(-c3ccccc3)cc21	28*	3.5*	-250	1	i	-2
Cn1ccnc1C(=O)c1cc(SCC(=O)NCc2ccccc2)nc2ccccc12	1	0.97	2	0.86	-5	14
OC[C@@H]1[C@@H](c2ccc(Cl)cc2)C(c2ccccc2)=NN1c1ccccc1	.	2*	-105	.	.	.
Cc1ccc(N(C)S(=O)(=O)c2c(C)noc2/C=C/N(C)C)cc1	.	1	0	0.89	.	11
O=C(N/N=C/c1ccc(OC(=O)c2ccccc2Cl)cc1)c1ccccn1	.	1	-2	1.2	.	-20
CC1CCCC(NC(=O)Cn2cc(C(F)(F)F)cc(Cl)c2=O)C1C (configuration not stated)	.	1.1	-9	1.2	.	-20
